The text below walks through data of ChEMBL document CHEMBL1773068, “Drug to genome to drug: discovery of new antiplasmodial compounds” (J Med Chem, 2011).

Assay [1] deals with Plasmodium falciparum. Put plainly: Inhibition of Plasmodium falciparum GHA strain PDE assessed as inhibition of cAMP hydrolysis at 20 uM after 6 hrs by time resolved fluorescence resonance energy transfer-based assay. The procedure, abridged: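 Parasite lysate (2 μL, ~400 000 parasites) incubated with cAMP (150 nM) and inhibitor at 20 μM (4% DMSO final) for 6 h at 37 °C. Buffer: 50 mM Tris-HCl pH 7.4, 6 mM MgCl2, 1 mM MnCl2, 4 mM DTT. Residual cAMP measured by competitive HTRF (d2-labelled cAMP vs anti-cAMP cryptate), 665/620 nm ratio after 1 h at room temperature. Duplicates, each read twice.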

Assay [2] deals with Plasmodium falciparum. Put plainly: Inhibition of Plasmodium falciparum GHA strain PDE assessed as inhibition of cGMP hydrolysis at 20 uM after 6 hrs by time resolved fluorescence resonance energy transfer-based assay. The gist of the method:
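Parasite lysate (2 μL, ~400 000 parasites) incubated with cGMP (150 nM) and inhibitor at 20 μM (4% DMSO final) for 6 h at 37 °C. Buffer: 50 mM Tris-HCl pH 7.4, 6 mM MgCl2, 1 mM MnCl2, 4 mM DTT. Residual cGMP measured by competitive HTRF (d2-labelled cGMP vs anti-cGMP cryptate), 665/620 nm ratio after 1 h at room temperature. Duplicates, each read twice.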

In assay [3] the test system is Plasmodium falciparum. Put plainly: Antiplasmodial activity against chloroquine-susceptible Plasmodium falciparum GHA strain infected in human erythrocytes after 72 hrs by spectrophotometry. In kind it is functional, organism-based. The following applies: for pIC50: read-out: IC50. The gist of the method:
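P. falciparum cultured in human A+ erythrocytes in RPMI-1640 with 10% human serum, 37 °C, low oxygen (3% O2, 4% CO2, 93% N2). Infected red cell suspension (1% parasitemia, 2% hematocrit) incubated with compounds 72 h, then frozen. Growth read by Malstat method: NBT/PES added, 2 h in dark, absorbance at 655 nm. IC50 from duplicate determinations.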

The next assay has as its system MRC5. Put plainly: Cytotoxicity against human MRC5 SV2 cells after 72 hrs. Type of assay: cell-based. To be noted: MRC5, 72 h. The procedure, abridged: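 MRC-5 SV2 human fetal lung fibroblasts grown in MEM with L-glutamine, NaHCO3 and 5% FCS at 37 °C, 5% CO2. 10^4 cells/well seeded onto prediluted compounds, 72 h at 37 °C. Viability by resazurin added for 24 h, fluorescence at ex 530/em 590 nm. IC50 from duplicate determinations.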

pIC50: −log10 of the molar value. Active and inactive are the calls of the source. The calls are words filed in the database; no cut-off is given here.

`OCCN(CCO)c1nc(N2CCCCC2)c2nc(N(CCO)CCO)nc(N3CCCCC3)c2n1` [DIPYRIDAMOLE]: the inhibition entry with Plasmodium falciparum [1] and in the assay on Plasmodium falciparum [2] was “Active” throughout. Besides, the pIC50 in the assay on Plasmodium falciparum [3] was 4.19.

In the case of `O=C1[C@H]2Cc3c([nH]c4ccccc34)[C@@H](c3ccc4c(c3)OCO4)N2C(=O)CN1[C@@H]1CCN(Cc2ccccc2)C1`, the pIC50 in the assay with MRC5 was 5.00; in the assay on Plasmodium falciparum [3] it was 6.30. In addition, in the assay on Plasmodium falciparum [1], the inhibition result is “Active”. The inhibition in the assay on Plasmodium falciparum [2] was 60%. In addition, the IC50 in the assay with Plasmodium falciparum [3] (read-out: pIC50 (converted)) is 0.501 µM.

Take `CCCOc1ccccc1-c1nc2[nH]nnc2c(=O)[nH]1` [ZAPRINAST]: the inhibition entry in the assay with Plasmodium falciparum [1] and in the assay on Plasmodium falciparum [2] was “Active” in each case. The pIC50 in the assay with Plasmodium falciparum [3] was 4.46.

On to `O=C1[C@H]2Cc3c([nH]c4ccc(F)cc34)[C@@H](c3ccc4c(c3)OCO4)N2C(=O)CN1[C@@H]1CCN(Cc2ccccc2)C1` (mixture of isomers), for which the pIC50 in the assay with MRC5 was 4.75; in the assay with Plasmodium falciparum [3], 5.77.

`O=C1[C@H]2Cc3c([nH]c4ccccc34)[C@@H](c3ccc4c(c3)OCO4)N2C(=O)CN1C1CCN(Cc2ccccc2)CC1`: the figures for the pIC50 in the assay with MRC5 and in the assay with Plasmodium falciparum [3] were 5.15 and 6.00, respectively. Further, the inhibition result with Plasmodium falciparum [1] was “Active”. Also, the inhibition in the assay with Plasmodium falciparum [2] is 60%.

For `O=C1[C@H]2Cc3c([nH]c4ccccc34)[C@@H](c3ccc4c(c3)OCO4)N2C(=O)CN1c1cccnc1`, the pIC50 in the assay on MRC5 is under 4.19; in the assay on Plasmodium falciparum [3] it was 4.66.

`O=C1[C@H]2Cc3c([nH]c4ccccc34)[C@@H](c3ccc4c(c3)OCO4)N2C(=O)CN1c1cccs1`: the negative-log IC50 (pIC50) in the assay on MRC5 and in the assay with Plasmodium falciparum [3] was under 4.19 each time.

On to `O=C1[C@H]2Cc3c([nH]c4ccccc34)[C@@H](c3ccc4c(c3)OCO4)N2C(=O)CN1c1ccc(CN2CCOCC2)cc1`, for which the pIC50 in the assay with MRC5 is under 4.19; with Plasmodium falciparum [3] it was 4.72.

As for `NN1CC(=O)N2[C@H](c3ccc4c(c3)OCO4)c3[nH]c4ccccc4c3C[C@@H]2C1=O`, the pIC50 with MRC5 and in the assay with Plasmodium falciparum [3] was under 4.19 throughout.

In general, inhibition refers to the drop in the measured response relative to a control, in per cent. In general, pIC50 refers to −log10 of the IC50, conventionally taken in molar units.
